{
  "source": "paper PMC10339703",
  "about": "(Clinical and Translational Science, 2023)",
  "tested_on": "healthy subjects",
  "assay": "Safety and tolerability",
  "format": "in vivo, human",
  "outline": "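Randomized, double-blind, placebo-controlled (6:2, n = 8/cohort) single oral doses in healthy adults after ≥10 h fast, with sentinel pair observed 24 h first. TEAEs were graded by nature, incidence, severity, seriousness and outcome, coded in MedDRA 23.0. ADR: any AE whose causality to test compound could not be ruled out. Labs, vital signs, examinations and 12-lead ECGs were also monitored.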",
  "data": [
    {"molecule": "O[C@H]1CCCN[C@@H]1CCCn1cnc2c(Cl)c(Cl)ccc21", "note": "[Bersiporocin]", "values": [
      {"measurement": "ADRs, number of events", "setting": "SAD single 100 mg capsule", "value": 3},
      {"measurement": "Abdominal discomfort (ADR), subjects n (%)", "setting": "SAD single 100 mg capsule", "value": 0},
      {"measurement": "Abdominal distension (ADR), subjects n (%)", "setting": "SAD single 100 mg capsule", "value": 0},
      {"measurement": "Abdominal pain (ADR), subjects n (%)", "setting": "SAD single 100 mg capsule", "value": 0},
      {"measurement": "Abdominal pain upper (ADR), subjects n (%)", "setting": "SAD single 100 mg capsule", "value": 0},
      {"measurement": "Constipation (ADR), subjects n (%)", "setting": "SAD single 100 mg capsule", "value": 0},
      {"measurement": "Decreased appetite (ADR), subjects n (%)", "setting": "SAD single 100 mg capsule", "value": 0},
      {"measurement": "Diarrhea (ADR), subjects n (%)", "setting": "SAD single 100 mg capsule", "value": 0},
      {"measurement": "Dysgeusia (ADR), subjects n (%)", "setting": "SAD single 100 mg capsule", "value": 0},
      {"measurement": "Epigastric discomfort (ADR), subjects n (%)", "setting": "SAD single 100 mg capsule", "value": 0},
      {"measurement": "Gastroesophageal reflux disease (ADR), number of events", "setting": "SAD single 100 mg capsule", "value": 1},
      {"measurement": "Gastroesophageal reflux disease (ADR), subjects n (%)", "setting": "SAD single 100 mg capsule", "value": "1 (16.7)"},
      {"measurement": "Headache (ADR), subjects n (%)", "setting": "SAD single 100 mg capsule", "value": 0},
      {"measurement": "Hypersensitivity (ADR), subjects n (%)", "setting": "SAD single 100 mg capsule", "value": 0},
      {"measurement": "Hypotension (ADR), subjects n (%)", "setting": "SAD single 100 mg capsule", "value": 0},
      {"measurement": "Malaise (ADR), subjects n (%)", "setting": "SAD single 100 mg capsule", "value": 0},
      {"measurement": "Nausea (ADR), number of events", "setting": "SAD single 100 mg capsule", "value": 1},
      {"measurement": "Nausea (ADR), subjects n (%)", "setting": "SAD single 100 mg capsule", "value": "1 (16.7)"},
      {"measurement": "Neutropenia (ADR), number of events", "setting": "SAD single 100 mg capsule", "value": 1},
      {"measurement": "Neutropenia (ADR), subjects n (%)", "setting": "SAD single 100 mg capsule", "value": "1 (16.7)"},
      {"measurement": "Oropharyngeal pain (ADR), subjects n (%)", "setting": "SAD single 100 mg capsule", "value": 0},
      {"measurement": "Photosensitivity reaction (ADR), subjects n (%)", "setting": "SAD single 100 mg capsule", "value": 0},
      {"measurement": "Subjects with ADRs, n (%)", "setting": "SAD single 100 mg capsule", "value": "3 (50.0)"},
      {"measurement": "Tachycardia (ADR), subjects n (%)", "setting": "SAD single 100 mg capsule", "value": 0},
      {"measurement": "Vertigo (ADR), subjects n (%)", "setting": "SAD single 100 mg capsule", "value": 0},
      {"measurement": "Vomiting (ADR), subjects n (%)", "setting": "SAD single 100 mg capsule", "value": 0},
      {"measurement": "ADRs, number of events", "setting": "SAD single 100 mg solution", "value": 12},
      {"measurement": "Abdominal discomfort (ADR), subjects n (%)", "setting": "SAD single 100 mg solution", "value": 0},
      {"measurement": "Abdominal distension (ADR), subjects n (%)", "setting": "SAD single 100 mg solution", "value": 0},
      {"measurement": "Abdominal pain (ADR), subjects n (%)", "setting": "SAD single 100 mg solution", "value": 0},
      {"measurement": "Abdominal pain upper (ADR), subjects n (%)", "setting": "SAD single 100 mg solution", "value": 0},
      {"measurement": "Constipation (ADR), subjects n (%)", "setting": "SAD single 100 mg solution", "value": 0},
      {"measurement": "Decreased appetite (ADR), subjects n (%)", "setting": "SAD single 100 mg solution", "value": 0},
      {"measurement": "Diarrhea (ADR), subjects n (%)", "setting": "SAD single 100 mg solution", "value": 0},
      {"measurement": "Dysgeusia (ADR), number of events", "setting": "SAD single 100 mg solution", "value": 1},
      {"measurement": "Dysgeusia (ADR), subjects n (%)", "setting": "SAD single 100 mg solution", "value": "1 (16.7)"},
      {"measurement": "Epigastric discomfort (ADR), subjects n (%)", "setting": "SAD single 100 mg solution", "value": 0},
      {"measurement": "Gastroesophageal reflux disease (ADR), subjects n (%)", "setting": "SAD single 100 mg solution", "value": 0},
      {"measurement": "Headache (ADR), number of events", "setting": "SAD single 100 mg solution", "value": 2},
      {"measurement": "Headache (ADR), subjects n (%)", "setting": "SAD single 100 mg solution", "value": "2 (33.3)"},
      {"measurement": "Hypersensitivity (ADR), subjects n (%)", "setting": "SAD single 100 mg solution", "value": 0},
      {"measurement": "Hypotension (ADR), subjects n (%)", "setting": "SAD single 100 mg solution", "value": 0},
      {"measurement": "Malaise (ADR), subjects n (%)", "setting": "SAD single 100 mg solution", "value": 0},
      {"measurement": "Nausea (ADR), number of events", "setting": "SAD single 100 mg solution", "value": 5},
      {"measurement": "Nausea (ADR), subjects n (%)", "setting": "SAD single 100 mg solution", "value": "5 (83.3)"},
      {"measurement": "Neutropenia (ADR), subjects n (%)", "setting": "SAD single 100 mg solution", "value": 0},
      {"measurement": "Oropharyngeal pain (ADR), subjects n (%)", "setting": "SAD single 100 mg solution", "value": 0},
      {"measurement": "Photosensitivity reaction (ADR), subjects n (%)", "setting": "SAD single 100 mg solution", "value": 0},
      {"measurement": "Subjects with ADRs, n (%)", "setting": "SAD single 100 mg solution", "value": "5 (83.3)"},
      {"measurement": "Tachycardia (ADR), subjects n (%)", "setting": "SAD single 100 mg solution", "value": 0},
      {"measurement": "Vertigo (ADR), subjects n (%)", "setting": "SAD single 100 mg solution", "value": 0},
      {"measurement": "Vomiting (ADR), number of events", "setting": "SAD single 100 mg solution", "value": 4},
      {"measurement": "Vomiting (ADR), subjects n (%)", "setting": "SAD single 100 mg solution", "value": "4 (66.7)"},
      {"measurement": "ADRs, number of events", "setting": "SAD single 300 mg capsule", "value": 15},
      {"measurement": "Abdominal discomfort (ADR), subjects n (%)", "setting": "SAD single 300 mg capsule", "value": 0},
      {"measurement": "Abdominal distension (ADR), number of events", "setting": "SAD single 300 mg capsule", "value": 1},
      {"measurement": "Abdominal distension (ADR), subjects n (%)", "setting": "SAD single 300 mg capsule", "value": "1 (16.7)"},
      {"measurement": "Abdominal pain (ADR), number of events", "setting": "SAD single 300 mg capsule", "value": 2},
      {"measurement": "Abdominal pain (ADR), subjects n (%)", "setting": "SAD single 300 mg capsule", "value": "2 (33.3)"},
      {"measurement": "Abdominal pain upper (ADR), subjects n (%)", "setting": "SAD single 300 mg capsule", "value": 0},
      {"measurement": "Constipation (ADR), subjects n (%)", "setting": "SAD single 300 mg capsule", "value": 0},
      {"measurement": "Decreased appetite (ADR), number of events", "setting": "SAD single 300 mg capsule", "value": 1},
      {"measurement": "Decreased appetite (ADR), subjects n (%)", "setting": "SAD single 300 mg capsule", "value": "1 (16.7)"},
      {"measurement": "Diarrhea (ADR), number of events", "setting": "SAD single 300 mg capsule", "value": 2},
      {"measurement": "Diarrhea (ADR), subjects n (%)", "setting": "SAD single 300 mg capsule", "value": "2 (33.3)"},
      {"measurement": "Dysgeusia (ADR), subjects n (%)", "setting": "SAD single 300 mg capsule", "value": 0},
      {"measurement": "Epigastric discomfort (ADR), subjects n (%)", "setting": "SAD single 300 mg capsule", "value": 0},
      {"measurement": "Gastroesophageal reflux disease (ADR), subjects n (%)", "setting": "SAD single 300 mg capsule", "value": 0},
      {"measurement": "Headache (ADR), number of events", "setting": "SAD single 300 mg capsule", "value": 1},
      {"measurement": "Headache (ADR), subjects n (%)", "setting": "SAD single 300 mg capsule", "value": "1 (16.7)"},
      {"measurement": "Hypersensitivity (ADR), subjects n (%)", "setting": "SAD single 300 mg capsule", "value": 0},
      {"measurement": "Hypotension (ADR), subjects n (%)", "setting": "SAD single 300 mg capsule", "value": 0},
      {"measurement": "Malaise (ADR), number of events", "setting": "SAD single 300 mg capsule", "value": 1},
      {"measurement": "Malaise (ADR), subjects n (%)", "setting": "SAD single 300 mg capsule", "value": "1 (16.7)"},
      {"measurement": "Nausea (ADR), number of events", "setting": "SAD single 300 mg capsule", "value": 4},
      {"measurement": "Nausea (ADR), subjects n (%)", "setting": "SAD single 300 mg capsule", "value": "3 (50.0)"},
      {"measurement": "Neutropenia (ADR), subjects n (%)", "setting": "SAD single 300 mg capsule", "value": 0},
      {"measurement": "Oropharyngeal pain (ADR), subjects n (%)", "setting": "SAD single 300 mg capsule", "value": 0},
      {"measurement": "Photosensitivity reaction (ADR), subjects n (%)", "setting": "SAD single 300 mg capsule", "value": 0},
      {"measurement": "Subjects with ADRs, n (%)", "setting": "SAD single 300 mg capsule", "value": "4 (66.7)"},
      {"measurement": "Tachycardia (ADR), subjects n (%)", "setting": "SAD single 300 mg capsule", "value": 0}
    ]}
  ]
}
